The target in this assay is Casein kinase I isoform delta (Homo sapiens) (UniProt P48730). Put plainly: CK1d kinase inhibitors, late-stage follow-up, biochemical, radioactive 33P-ATP, purified kinase, powder samples (AID 463077). The following applies: 33P-ATP filter-binding, CK1tide. The essentials: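 Test system: Purified human casein kinase 1 delta (CK1d) enzyme | Buffer or medium: pH 7.5 HEPES buffer with 1% DMSO | Dosing: 10-point threefold dilution series from nominal 50 µM top dose | Incubation: Kinase reaction run 120 min at room temperature | Detection: 33P incorporation by filter binding | Evaluation: IC50 from radioactivity ratio versus concentration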
Sequence of Casein kinase I isoform delta (Homo sapiens) (P48730 whole entry, looked up, canonical isoform): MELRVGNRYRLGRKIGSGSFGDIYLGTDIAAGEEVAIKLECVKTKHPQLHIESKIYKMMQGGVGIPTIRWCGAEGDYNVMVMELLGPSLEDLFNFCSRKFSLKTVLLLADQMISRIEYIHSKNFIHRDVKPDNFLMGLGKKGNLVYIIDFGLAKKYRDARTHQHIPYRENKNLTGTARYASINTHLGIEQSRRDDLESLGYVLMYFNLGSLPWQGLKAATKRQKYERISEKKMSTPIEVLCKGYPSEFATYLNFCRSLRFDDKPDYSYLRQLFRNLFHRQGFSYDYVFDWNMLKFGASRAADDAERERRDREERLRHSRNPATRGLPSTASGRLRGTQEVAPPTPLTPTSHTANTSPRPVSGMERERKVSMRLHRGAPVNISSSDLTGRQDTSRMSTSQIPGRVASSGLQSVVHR

Activity calls are given as the source filed them.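 How the source made its calls: active means compounds whose half-inhibition concentration IC50 on CK1 delta kinase is at most 1 µM; inactive means the rest.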

Regarding `FC(F)(F)c1cccc2[nH]c(CNc3nc(N4CCOCC4)nc4c3ncn4-c3ccsc3)nc12`, the half-inhibitory concentration (IC50) – broadly, the concentration needed to halve the response being measured – was 128 nM. For `CC(C)n1cnc2c(NCc3nc4c([N+](=O)[O-])cccc4[nH]3)nc(N3CCOCC3)nc21`, the IC50 was 815 nM. Next, `O=[N+]([O-])c1cccc2[nH]c(CNc3nc(N4CCOCC4)nc4c3ncn4-c3ccsc3)nc12`: 49 nM; `CCOC(=O)c1cccc2[nH]c(CNc3nc(N4CCOCC4)nc4c3ncn4-c3ccsc3)nc12`: 361 nM. The figure for `N#Cc1ccc2nc(CNc3nc(N4CCOCC4)nc4c3ncn4-c3ccsc3)[nH]c2c1` is 11 nM. As to `Cc1ccnc(NC(=O)CCCOc2cc(=O)n(C)c3ccccc23)c1`, the IC50 entry was “inactive”.

Regarding `Fc1ccc2nc(CNc3nc(N4CCOCC4)nc4c3ncn4-c3ccsc3)[nH]c2c1`, the IC50 was 50 nM. Turning to `O=[N+]([O-])c1ccc2nc(CNc3nc(N4CCOCC4)nc4c3ncn4-c3ccsc3)[nH]c2c1`, the half-maximal inhibitory concentration (IC50) is 21 nM. In the case of `c1ccc2cc3[nH]c(CNc4nc(N5CCOCC5)nc5c4ncn5-c4ccsc4)nc3cc2c1`, the IC50 was 129 nM. Next, `c1ccc2[nH]c(CNc3nc(N4CCOCC4)nc4c3ncn4-c3ccsc3)nc2c1`: 161 nM; `FC(F)(F)c1ccc2nc(CNc3nc(N4CCOCC4)nc4c3ncn4-c3ccsc3)[nH]c2c1`: 13 nM. Next, `COc1ccc2nc(CNc3nc(N4CCOCC4)nc4c3ncn4-c3ccsc3)[nH]c2c1`: 17 nM; `Clc1ccc2nc(CNc3nc(N4CCOCC4)nc4c3ncn4-c3ccsc3)[nH]c2c1`: 105 nM.

The values are drawn from PubChem BioAssay AID463077 (The Scripps Research Institute Molecular Screening Center, 2010).
